5HT1E ag – 5-HT1E receptor agonists, primary screen, cell-based, HTS; 5-hydroxytryptamine receptor 1E (Homo sapiens), P28566; CHO 5-HT1E Ga15 NFAT-bla reporter, FRET; 0% DMSO wells, 100% control agonist wells; activation, % at 6 µM; actives 0.69% (n = 65,000); AID 574, 2007;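 active = activation above a set limit, the screen-wide mean activation plus 3 SD, cut at about 8.5% in these data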
HTR1E antagonist – 5-HT1E receptor antagonists, primary screen, cell-based, HTS; 5-hydroxytryptamine receptor 1E (Homo sapiens), P28566; CHO 5-HT1E Ga15 NFAT-bla reporter, FRET, antagonist; inhibition, % at 6 µM; actives 0.99% (n = 65,000);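 active = inhibition above a set limit, the mean inhibition across every tested compound plus 3 SD, cut at about 29% in these data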;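 also: signal is the 460 over 535 nm emission ratio of beta-lactamase substrate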
HTR1A agonist – human 5-HT1a receptor agonists, primary screen, cell-based, CHO, Ga15 NFAT-bla reporter; 5-hydroxytryptamine receptor 1A (Homo sapiens), P08908; CHO 5-HT1a Ga15 NFAT-bla reporter, FRET ratio; 0% basal, 100% maximal reference agonist; activation, % at 10 µM; actives 0.56% (n = 65,000);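 active = activation above the screen-wide mean activation plus 3 SD, cut at about 19% in these data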
Target sequence (P08908 whole entry, looked up): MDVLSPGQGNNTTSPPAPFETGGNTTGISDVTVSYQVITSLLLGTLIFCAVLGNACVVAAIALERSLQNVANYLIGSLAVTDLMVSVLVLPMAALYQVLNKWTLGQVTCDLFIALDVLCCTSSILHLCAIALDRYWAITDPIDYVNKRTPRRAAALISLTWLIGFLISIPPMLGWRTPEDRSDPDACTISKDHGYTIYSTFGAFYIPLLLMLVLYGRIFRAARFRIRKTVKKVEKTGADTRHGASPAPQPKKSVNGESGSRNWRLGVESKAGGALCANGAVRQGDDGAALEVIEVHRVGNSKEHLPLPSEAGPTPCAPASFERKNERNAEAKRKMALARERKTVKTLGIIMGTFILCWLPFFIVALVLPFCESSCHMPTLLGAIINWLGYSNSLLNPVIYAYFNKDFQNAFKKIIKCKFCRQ
S1P1 ag pot – S1P1 agonists and agonism potentiators, primary screen, cell-based, primary and confirmation screens, CRE-bla reporter. AID 449, 2006. Sphingosine 1-phosphate receptor 1 (Homo sapiens), P21453. activation, % at 9.5 µM. S1P1 CRE-bla cells, forskolin, beta-lactamase FRET, potentiator mode; S1P1 agonist co-added at EC20, 2 nM; 100% = saturating reference agonist, 0% = basal. actives 0.57% (n = 56,000);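 active = activation above a cutoff set at the mean activation of all tested compounds plus 3 SD, cut at about 54% in these data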;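 also: forskolin at 4 µM as EC80 and the EC20 agonist is SEW2871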
5HT1a antag – human 5-HT1a receptor antagonists, primary screen, cell-based, CHO, Ga15 NFAT-bla reporter; 5-hydroxytryptamine receptor 1A (Homo sapiens), P08908; CHO 5-HT1a Ga15 NFAT-bla reporter, antagonist mode; inhibition, % at 10 µM; actives 0.68% (n = 62,000); AID 612, 2007;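 active = inhibition above the mean of all tested compounds plus 3 SD, cut at about 43% in these data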;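 also: receptor stimulated by 5-CT agonist at 100 nM near EC80; beta-lactamase reporter measured by ratiometric fluorescence of a cleavable substrate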
S1P3 agonist – human S1P3 receptor agonists, primary screen, cell-based, primary and confirmation, NFAT-BLA reporter. actives 0.1% (n = 60,000). AID 373, 2006. S1P3 NFAT-BLA reporter cells, agonism, FRET ratio; relative to 1 µM S1P, basal subtracted. Sphingosine 1-phosphate receptor 3 (Homo sapiens), Q99500. activation, % at 4.5 µM;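 active = activation above the screen-wide mean plus 3 SD, cut at about 4.5% in these data, passing the limit was not always enough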
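Material: Human S1P3 NFAT-BLA reporter CHO cells | Incubation: Overnight plating, 4 h compound 37 °C, 2 h substrate RT | Signal: FRET β-lactamase substrate fluorescence, excitation 405 nm, 460/535 nm emission ratio, background-subtracted | Compound: 4.5 µM final, single dose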
A number is an active result; – = inactive; · = not tested or not shown. Compounds with a hit are over-represented: about 3% of the library has one in this group of screens.

SMILES	5HT1E ag	HTR1E antagonist	HTR1A agonist	S1P1 ag pot	5HT1a antag	S1P3 agonist
CCc1c(C)sc(NC(=O)c2cc(C3CC3)on2)c1C#N	–	–	–	–	–	–
COc1ccc(CNC(=O)CCc2nc(-c3ccccc3F)no2)c(OC)c1	–	–	–	–	–	–
CCOC(=O)Cc1csc(NC(=O)c2ccc(Br)s2)n1	–	–	–	66	–	–
COC(=O)c1ccc(NC(=O)CCn2cccc2)cc1	9.6	–	–	–	–	–
COC(=O)c1ccccc1NC(=O)Nc1nnc(N2CCCCC2C)s1 (configuration not stated)	–	–	–	–	–	–
Oc1ccc2ccccc2c1CN1CCN(c2ccccc2F)CC1	13.8	–	–	–	–	–
CC(=O)c1cccc(NC(=O)c2nccnc2C(=O)O)c1	–	–	109.1	–	–	–
CC(C)C1N(c2ccccc2)C(N)=C(C#N)C1(C#N)C#N (configuration not stated)	–	33.3	–	–	–	–
O=C(O)c1ccc(Cl)c(S(=O)(=O)NCc2ccco2)c1	–	–	–	–	–	–
Cc1cc(C)n(Cc2ccc(C(=O)NCc3ccco3)o2)n1	–	–	–	·	–	·
COc1ccccc1N(CC(=O)NC1CCCCC1)S(C)(=O)=O	–	–	–	–	–	–
O=C(CSc1n[nH]c(-c2ccccc2)n1)c1ccccc1	–	–	–	–	–	–
COC(=O)c1cc(=O)n(C2CC2)c(=NC2CC2)s1	–	31	–	·	–	·
Cc1cc(=O)oc2cc3c(cc12)OCCN3	12	–	25	–	–	–
CC(=O)CC1OC(=O)C(Br)=C1NCc1ccccc1 (configuration not stated)	–	–	–	–	68.6	–
O=C(NCc1ccco1)c1ccccc1Nc1ccc(F)cc1	–	28.9	–	·	–	·
Cc1cc(=O)oc2cc3c(cc12)OCCO3	–	–	–	–	–	–
COC(=O)c1ccc(CSc2ccc3nnc(-c4cccc(F)c4)n3n2)o1	–	–	–	–	–	–
CSc1ccc2nnc(-c3cccc(F)c3)n2n1	–	–	19.6	–	–	–
CCc1oc2ccccc2c1C(=O)c1cc(Br)c(O)c(Br)c1	–	–	–	67.7	·	–
CC(C)Sc1nc(N2CCOCC2)c2c(c1C#N)CC(C)(C)SC2	–	–	–	–	–	–
O=c1c(C(c2nnnn2C2CCCCC2)N2CCCCC2)coc2ccc(Cl)cc12 (configuration not stated)	–	–	–	–	–	–
CC(=O)N1CCN(c2ccc(NCc3ccc4c(c3)OCO4)cc2)CC1	–	–	42.7	–	–	–
CN(C)CCCN1c2ccccc2Sc2ccc(Cl)cc21	8.7	–	–	–	·	–
COC(=O)/C(=C1/Oc2cc3c(cc2S1)OCO3)C(F)(F)F	–	–	–	–	–	–
CCOC(=O)N1CCC(NS(=O)(=O)c2ccc3c(c2)CCN3C(C)=O)CC1	–	–	–	·	–	·
O=C(c1ccc(N2CCCC2=O)cc1)N1CCCCCC1	–	–	–	–	–	–
O=C1N2c3ccccc3CCc3cccc(c32)C1(O)C(F)(F)F (configuration not stated)	–	29	–	–	–	–
COc1ccccc1-c1noc(-c2ccccc2)n1	–	–	–	–	–	–
Cc1ccc2nc3c(cc(C(=O)NCc4ccccc4)c(=N)n3CCCn3ccnc3)c(=O)n2c1	–	–	–	–	–	–

Screens from PubChem BioAssay.
